For data set [1], the system named is Trypanosoma brucei brucei. In words: Antitrypanosomal activity against Trypanosoma brucei brucei TC221 […] after 72 hrs by alamar blue assay. Particulars: for IC50: TC221, 72 h. It is filed as functional, organism-based. Put shortly: (§1)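 Trypomastigote T. b. brucei TC 221 grown in Baltz medium, seeded at 10⁴ per mL and exposed to graded compound concentrations (dissolved in DMSO or 0.1 M NaOH). Incubated at 37 °C, 5% CO₂ for 72 h, with a reading also taken at 48 h. AlamarBlue absorbance read at 550/630 nm. IC50 by linear interpolation; duplicate tests, mean and SD.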
On the technique in general: Alamar Blue is a resazurin reagent that responds to reducing activity.

Data set [2] relates to Trypanosoma brucei brucei. The data set is described as follows: Antitrypanosomal activity against Trypanosoma brucei brucei TC221 […] after 48 hrs by alamar blue assay. Particulars: for IC50: TC221, 48 h. The data set is classed as functional, organism-based. Put shortly:
as §1

The nature of data set [3]: Selectivity index, ratio of IC50 for mouse J774.1 cells to IC50 for Trypanosoma brucei brucei TC221. It is filed as toxicity. The conditions noted are these: read-out: Ratio IC50.
A short description of data set [4]: Cytotoxicity against mouse J774.1 cells after 48 hrs by alamar blue assay. It is filed as cell-based. The conditions noted are these: J774.1, 48 h. An outline of the steps:
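J774.1 macrophages kept in complete Click RPMI, detached by scraping, PBS-washed, suspended at 2 × 10⁶ cells/mL and plated in phenol-red-free RPMI with or without compound. AlamarBlue added and absorbance read 24 and 48 h later. Compound-free wells taken as 100% growth. Effects of cell density, incubation time and DMSO level were controlled. Tested in duplicate.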

Data set [5] in a line: Lipophilicity, log P of the compound by RP-HPLC analysis. It is filed as physicochemical. Particulars: read-out: logP. Put shortly: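 LogP by RP-HPLC on a C18 Inertsil ODS-2 column. Mobile phase was methanol/10 mM phosphate buffer pH 7.4 (70:30) at 1.5 mL/min. Samples were at 4 μg/mL, detected at 254.4 nm, and run in duplicate. Capacity ratio was calculated as k′ = (tr − to)/to.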

The structures appear in SMILES notation. Counter-ions that a name gives are not always drawn. Activity calls are given as the source filed them. The calls are words filed in the database; no cut-off is given here.

As to `CCCCn1cc(C(=O)NCc2ccc(O)cc2)c(=O)c2cc(F)c(N3CCC(C(N)=O)CC3)cc21`, the values for the 50% inhibitory concentration (IC50) in data set [1], in data set [2] and in data set [4] were 5.12 µM, 3.09 µM and 41.6 µM, respectively. The selectivity ratio in data set [3] worked out at 13.5.
In data set [2], `Nc1nc(N)nc(Nc2ccc([As]3SCC(CO)S3)cc2)n1` (stereo not drawn) [MELARSOPROL] registered a 50% inhibitory concentration (IC50) of 0.0026 µM.
Consider `CCCCn1cc(C(=O)NCc2ccccc2)c(=O)c2cc(F)c(N(C)Cc3ccccc3)cc21`, for which the IC50 in data set [1] stood at 10.8 µM; in data set [2], 5.4 µM; in data set [4], 86 µM. For the same compound, the selectivity ratio in data set [3] was 15.9.
The matching figures for `CCCCn1cc(C(=O)O)c(=O)c2cc(F)c(Cl)cc21`: greater than 40 µM, greater than 40 µM, greater than 100 µM and greater than 2.5.
As for `CCCCn1cc(C(=O)O)c(=O)c2cc(F)c(N3CCCCC3)cc21`, the figures for the half-inhibitory concentration (IC50) in data set [1], in data set [2] and in data set [4] were 18.1 µM, 14.6 µM and 93 µM, respectively. For the same compound, in data set [3], the selectivity ratio was 6.39.
The matching figures for `CCCn1cc(C(=O)NCc2ccco2)c(=O)c2cc(F)c(N3CCC(C(N)=O)CC3)cc21`: 4.84 µM, 4.6 µM, 56.9 µM and 12.4.
In the case of `NC(=O)C1CCN(c2cc3c(cc2F)c(=O)c(C(=O)NCc2ccccc2)cn3C2CC2)CC1`, the IC50 in data set [1] came to 1.91 µM; in data set [2], 1.07 µM; in data set [4] it was 51.2 µM. Also, the logP in data set [5] came to 2.4. Also, the selectivity ratio in data set [3] worked out at 47.9.
In the same order, the values of `CCCCn1cc(C(=O)NCc2ccc([N+](=O)[O-])cc2)c(=O)c2cc(F)c(N3CCC(C(N)=O)CC3)cc21` are 0.58 µM, 0.54 µM, greater than 100 µM, 2.4 and greater than 185.
The matching figures for `CCCCn1cc(C(=O)NCc2ccccc2)c(=O)c2cc(F)c(N3CCCCC3)cc21`: 1.04 µM, 0.67 µM, 47.8 µM, 2.4 and 71.3.
As to `CCCCn1cc(C(=O)O)c(=O)c2cc(F)c(N3CCOCC3)cc21`, the values for the IC50 in data set [1], in data set [2] and in data set [4] were 22.2 µM, 19.2 µM and greater than 100 µM, respectively. Also, the selectivity ratio in data set [3] was greater than 5.21.
In the same order, the values of `CCCCn1cc(C(=O)O)c(=O)c2cc(F)c(N(C)C)cc21` are greater than 40 µM, greater than 40 µM, greater than 100 µM and greater than 2.5.
Regarding `CCCCn1cc(C(=O)NCc2ccccc2)c(=O)c2cc(F)c(N3CCC(C(N)=O)CC3)cc21`, the figures for the IC50 in data set [1], in data set [2] and in data set [4] were 1.98 µM, 1.09 µM and 47 µM, respectively. Besides, the lipophilicity (logP) in data set [5] worked out at 2.4. Further, in data set [3], the selectivity ratio was 43.1.
As to `Cc1ccc(C(=O)Nc2ccc(S(=O)(=O)O)c3cc(S(=O)(=O)O)cc(S(=O)(=O)O)c23)cc1NC(=O)c1cccc(NC(=O)Nc2cccc(C(=O)Nc3cc(C(=O)Nc4ccc(S(=O)(=O)O)c5cc(S(=O)(=O)O)cc(S(=O)(=O)O)c45)ccc3C)c2)c1` [SURAMIN HEXASODIUM], in data set [2], inhibition was half-maximal at 0.31 µM (IC50).
With `CCCCn1cc(C(=O)O)c(=O)c2cc(F)c(N(C)Cc3ccccc3)cc21`, the half-maximal inhibitory concentration (IC50) in data set [1] amounted to 23 µM; in data set [2], 17.2 µM; in data set [4], 43.2 µM. For the same compound, the selectivity ratio in data set [3] amounted to 2.51.
The matching figures for `CCn1cc(C(=O)NCc2ccc(OC)cc2)c(=O)c2ccc(C(F)(F)F)cc21`: 6.37 µM, 7.31 µM, greater than 100 µM and greater than 13.7.
In the same order, the values of `CCCCn1cc(C(=O)NCc2ccccc2)c(=O)c2cc(F)c(-c3ccccc3)cc21` are greater than 40 µM, greater than 40 µM, greater than 100 µM and greater than 2.5.
As to `CCCCn1cc(C(=O)O)c(=O)c2cc(F)c(N3CCC(C(N)=O)CC3)cc21`, the concentration for half-maximal inhibition (IC50) was greater than 40 µM in data set [1], greater than 40 µM in data set [2] and greater than 100 µM in data set [4]. Also, in data set [3], the selectivity ratio is greater than 2.5.
`CCn1cc(C(=O)O)c(=O)c2ccc(C(F)(F)F)cc21`: the IC50 was greater than 40 µM in data set [1], greater than 40 µM in data set [2] and greater than 100 µM in data set [4]. Moreover, the selectivity ratio in data set [3] is greater than 2.5.
Turning to `CCCCn1cc(C(=O)NCc2ccc(OC)c([N+](=O)[O-])c2)c(=O)c2cc(F)c(N3CCC(C(N)=O)CC3)cc21`, the IC50 in data set [1] was 4.14 µM; in data set [2], 3.07 µM; in data set [4], greater than 100 µM. Further, the selectivity ratio in data set [3] was greater than 32.6.
The matching figures for `COc1ccc(CNC(=O)c2cn(C3CC3)c3cc(N4CCC(C(N)=O)CC4)c(F)cc3c2=O)cc1`: 2.56 µM, 2.75 µM, greater than 100 µM and greater than 36.4.
The matching figures for `NC(=O)C1CCN(c2cc3c(cc2F)c(=O)c(C(=O)NCc2ccco2)cn3C2CC2)CC1`: 12.1 µM, 8.89 µM, greater than 100 µM and greater than 11.2.
As for `CCOC(=O)c1cnc2cc(C(F)(F)F)ccc2c1O`, the result in data set [1] and in data set [2] was inactive.
Consider `CCCn1cc(C(=O)NCc2ccc(OC)cc2)c(=O)c2cc(F)c(N3CCC(C(N)=O)CC3)cc21`, for which the IC50 in data set [1] was found to be 3.12 µM; in data set [2] it was 2.28 µM; in data set [4], 41.4 µM. In data set [3], the selectivity ratio worked out at 18.2.
The matching figures for `CCCn1cc(C(=O)O)c(=O)c2cc(F)c(Cl)cc21`: greater than 40 µM, greater than 40 µM, greater than 100 µM and greater than 2.5.
In the same order, the values of `CCCn1cc(C(=O)O)c(=O)c2cc(F)c(N3CCC(C(N)=O)CC3)cc21` are greater than 40 µM, greater than 40 µM, greater than 100 µM and greater than 2.5.
For the compound `NC(=O)C1CCN(c2cc3c(cc2F)c(=O)c(C(=O)O)cn3C2CC2)CC1`, the IC50 in data set [1] was greater than 40 µM; in data set [2], greater than 40 µM; in data set [4], greater than 100 µM. The selectivity ratio in data set [3] is greater than 2.5.
In data set [2], `N=C(N)c1ccc(OCCCCCOc2ccc(C(=N)N)cc2)cc1` [PENTAMIDINE ISETHIONATE] returned an IC50 of 0.0029 µM.
Turning to `CCn1cc(C(=O)Nc2ccc(Cl)c(F)c2)c(=O)c2ccc(C(F)(F)F)cc21`, the IC50 is greater than 40 µM in data set [1], greater than 40 µM in data set [2] and greater than 100 µM in data set [4]. Besides, in data set [3], the selectivity ratio was greater than 2.5.
In the case of `NCCCC(N)(C(=O)O)C(F)F` (stereo not drawn) [EFLORNITHINE HYDROCHLORIDE], the IC50 in data set [2] was found to be 22.9 µM.
In the case of `CCCn1cc(C(=O)NCc2ccccc2)c(=O)c2cc(F)c(N3CCC(C(N)=O)CC3)cc21`, the IC50 in data set [1] amounted to 1.25 µM; in data set [2] it was 0.75 µM; in data set [4], 43.7 µM. For the same compound, the logP in data set [5] was 2.4. Also, in data set [3], the selectivity ratio amounted to 58.3.
In the same order, the values of `CCCCn1cc(C(=O)NCc2ccco2)c(=O)c2cc(F)c(N3CCC(C(N)=O)CC3)cc21` are 1.84 µM, 1.03 µM, 41.4 µM, 2.4 and 40.2.
Consider `CCOC(=O)c1c[nH]c2cc(Cl)c(F)cc2c1=O`, for which the result in data set [1] and in data set [2] was inactive.

As usually defined, the IC50 is the concentration at which inhibition is half-maximal. A low value points to greater potency in that assay. For orientation: logP means the decadic logarithm of the partition coefficient of the neutral form, usually between octanol and water.

Source of the values: ChEMBL document CHEMBL2029291, “Synthesis and structure-activity relationships of new quinolone-type molecules against Trypanosoma brucei” (J Med Chem, 2012).
